TAG inh = inhibitors of triacylglycerol accumulation; hit rate 0.66% among 230,000; inhibition, % at 12.5 µM; H9c2 cells, Nile Red lipid (TAG) fluorescence; cells loaded with 200 µM oleic acid;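 active = pattern-corrected inhibition of lipid staining of at least 50% with the nuclear-stain viability signal not falling by more than 50%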
NTR1 agonist = NTR1 (human) agonism. AID 493036. hit rate 0.17% among 330,000. P30989. NTR1-U2OS beta-arrestin-GFP spot imaging, agonist mode. activation, % at 20 µM;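 active = activation at or above 40% of the spot to cytoplasm intensity ratio, with at least 20 cells analyzed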
Target sequence (P30989 whole entry, looked up): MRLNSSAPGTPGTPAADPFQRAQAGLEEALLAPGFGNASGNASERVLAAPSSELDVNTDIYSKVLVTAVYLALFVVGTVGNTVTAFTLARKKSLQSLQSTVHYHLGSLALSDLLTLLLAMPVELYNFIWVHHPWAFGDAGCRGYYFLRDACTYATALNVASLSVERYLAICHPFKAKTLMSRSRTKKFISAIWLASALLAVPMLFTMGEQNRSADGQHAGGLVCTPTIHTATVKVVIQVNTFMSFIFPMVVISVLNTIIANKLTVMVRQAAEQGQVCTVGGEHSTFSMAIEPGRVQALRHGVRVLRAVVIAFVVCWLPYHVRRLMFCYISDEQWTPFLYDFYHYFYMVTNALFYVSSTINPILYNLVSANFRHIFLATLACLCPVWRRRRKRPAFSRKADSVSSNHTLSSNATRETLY
MC4R antagonist = blocks human MC4R cAMP signaling; P32245; MC4R-expressing cells, MTII-stimulated cAMP, LANCE TR-FRET; inhibition, % at 6.5 µM; hit rate 0.48% among 360,000;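 active = inhibition above its plate's cutoff, the mean of tested wells on that plate plus 3 SD, cut at about 29% in these data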
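System: U2OS-MC4R stable cell line; Technique: Eu-cAMP/anti-cAMP TR-FRET, emission 671 nm; Repeats: single well per compound; Also added: Melanotan II; Dosing: one concentration, 6.5 µM nominal; Schedule: 30-min compound, 1-h challenge, 1-h detection, room temperature.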
aDG glyco up = increases alpha dystroglycan glycosylation. Pro5-aDG cells, alpha-DG glycosylation AlphaScreen (IIH6); 0% Pro5, 100% B10-LARGE cell signal. activation, % at 10 µM. hit rate 0.22% among 360,000;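 active = activation of at least 8% versus controls, or a plate z-score of at least 8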;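 also: Pro5 are CHO cells carrying HIG-tagged alpha-DG that lacks glycosylation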
Tb MetRS inh = Trypanosoma brucei MetRS inhibition. hit rate 0.4% among 360,000. purified T. brucei MetRS, ATP depletion, Kinase-Glo luminescence. inhibition, % at 11.9 µM;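 active = inhibition above a per-plate cutoff of the control wells' mean inhibition plus 3 SD, cut at about 5.5% in these data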
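System: purified T. brucei MetRS enzyme / Detection: Kinase-Glo luciferase luminescence reporting remaining unconsumed ATP / Medium: HEPES buffer with MgCl2, KCl, DTT, spermine, BSA, pyrophosphatase / Replication: singlicate, one well per compound / Evaluation: percent inhibition relative to median high and low control wells / Schedule: 2 h aminoacylation at 25 °C after 15 min preincubation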
MC4R ag barr = agonists of human melanocortin 4 receptor (MC4R) beta-arrestin | P32245 | U2OS MC4R beta-arrestin complementation, luminescence; percent of melanotan II response, DMSO zero | activation, % at 8.9 µM | hit rate 0.98% among 360,000 | AID 540308;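 active = activation above a per-plate cutoff, the mean activation of sample wells on that plate plus 3 SD, cut at about 8% in these data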
cAMP nonselect = U2OS forskolin cAMP inhibition counter-screen | AID 602193 | shares compounds with MC4R antagonist | hit rate 26% among 1,600 | parental U2OS, LANCE TR-FRET | inhibition, % at 6.5 µM;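 active = mean inhibition over triplicates above the low-control well mean plus 3 SD, set per campaign, cut at about 13% in these data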;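 also: signal is single emission at 671 nm which falls as cellular cAMP rises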
MC4R cAMP antag = human MC4R cAMP antagonism confirmation; shares compounds with MC4R antagonist; hit rate 27% among 1,600; AID 602195; MC4R-expressing cells, MTII-stimulated cAMP, TR-FRET; inhibition, % at 6.5 µM; in the data active = inhibition above about 29%
Numbers stand for hits; . = inactive; / = no result shown; + = active, no number. Shown are actives, neighbours in structure and some others; about 2.4% of the full set was active somewhere.

SMILES	TAG inh	NTR1 agonist	MC4R antagonist	aDG glyco up	Tb MetRS inh	MC4R ag barr	cAMP nonselect	MC4R cAMP antag
COc1ccc(-c2nc3ccc(Cl)cn3c2Cc2cccc(F)c2)cc1OC	/	/	/	.	.	/	/	/
c1ccc(CCC2Cc3ccccc3N2)cc1 (centres undefined)	.	.	.	.	.	.	/	/
CC(C)[C@H](CN1CCC[C@H]1CN1C(N)=NC[C@@H]1Cc1ccccc1)N1C[C@@H](Cc2ccccc2)N(CCc2ccc(Cl)c(Cl)c2)C1=N	.	.	31	.	.	.	.	43
CCOC(=O)[C@]12CCCC=C1N(CCc1ccc(OC)c(OC)c1)C(=O)[C@H](CC(=O)N1CCSCC1)C2	/	/	/	.	.	/	/	/
Clc1ccc(-c2nnc3n2CCCCS3)cc1	/	.	35.0	.	.	.	.	.
CC1=C(CO)C(=O)OC([C@@H](C)C2CC[C@H]3C4C[C@H]5O[C@]56[C@@H](O)C=CC(=O)[C@]6(C)C4CC[C@]23C)C1 (some centres undefined)	/	/	39	.	.	.	.	48
COC(=O)c1ccc(N2CCN(C)CC2)c(NC(=O)c2sc3ccccc3c2Cl)c1	.	/	31	.	.	.	.	.
O=S(=O)(NC1=NCCC1)c1ccc(F)cc1F	.	.	29.1	.	.	.	.	.
COc1cc(-c2nc3ccc4ccccc4c3c3c2CCC3)cc(OC)c1OC	.	.	32.2	.	.	.	.	31.3
O=C(Nc1ccc(S(=O)(=O)Nc2ccccc2)cc1)C1COc2ccccc2O1 (centres undefined)	/	.	.	.	.	.	/	/
CCOC(=O)CS(=O)(=O)c1nc(-c2ccc(F)cc2)cc(C(F)(F)F)n1	.	.	32	.	.	.	.	.
Cc1cc(C)n2nc(CNS(=O)(=O)c3ccc(C(C)(C)C)cc3)nc2n1	.	/	.	.	.	.	/	/
Cc1ccc(Nc2nc(N3CCOCC3)nc(N3CCOCC3)n2)cc1	/	.	.	.	.	.	/	/
CC(=O)Nc1ccccc1OCCOc1ccc(Br)cc1	.	.	36	.	.	.	.	.
O=C(NC(=S)NCCN1CCOCC1)c1ccccc1Cl	.	.	.	.	.	.	/	/
CN(CCC(=O)Nc1ccc2c(c1)OCO2)Cc1ccccc1	/	.	.	.	.	.	/	/
O=C(Nc1ccc(SC(F)F)cc1)C12CCC(CC1)C2	/	.	.	.	.	.	/	/
O=C(COC(=O)CCN1C(=O)c2cccc([N+](=O)[O-])c2C1=O)NCc1ccccc1	.	.	33.0	.	.	.	.	.
Cc1cccc(NC(=O)CCN2C(=O)c3cccc([N+](=O)[O-])c3C2=O)c1	/	.	31.4	.	.	.	16.1	28.7
CC(OC(=O)c1cc2sccc2n1C)C(=O)NCc1cccs1 (centres undefined)	/	.	.	.	.	.	/	/
COc1ccc(NC(=O)C2CCCN(S(=O)(=O)c3ccc(-n4cnnn4)cc3)C2)cc1 (centres undefined)	/	.	.	.	.	.	/	/
Cc1ccc(-c2nnc(SCC(=O)NCCN3C(=O)CSC3=O)n2C)cc1	.	.	.	.	.	.	/	/
O=C1O[C@@H](c2ccccc2)C[C@@H](O)C(=O)CCCCc2ccccc21	/	/	/	.	.	/	/	/
CCSc1nnc(-c2c[nH]c3ccccc23)o1	/	.	.	.	.	.	/	/
O=C(COC(=O)[C@H](Cc1ccccc1)NC(=O)c1cccs1)NC1CC1	/	.	.	.	.	.	/	/
SMILES	TAG inh	NTR1 agonist	MC4R antagonist	aDG glyco up	Tb MetRS inh	MC4R ag barr	cAMP nonselect	MC4R cAMP antag
CC(C)(CNC(=O)c1ccc([N+](=O)[O-])c(Cl)c1)CNC(=O)c1ccc([N+](=O)[O-])c(Cl)c1	.	.	31.4	.	.	.	.	43.7
O=[N+]([O-])c1ccc(Nc2ccccc2)c2nonc12	/	.	.	.	.	.	/	/
CCC(C)CN1C(=O)CSCC1(C)C(=O)Nc1ccc2c(c1)OCCO2 (centres undefined)	/	/	/	.	.	/	/	/
O=C(CS(=O)c1ccc(C(F)(F)F)cc1[N+](=O)[O-])Oc1ccccc1 (centres undefined)	.	.	49	.	.	.	.	34
Cc1ccc(NC(=O)c2cc(N3C(=O)C=CC3=O)ccc2Cl)cc1C	.	.	56.9	.	.	.	.	.
CCc1nnc(NS(=O)(=O)c2ccc(N/C=C\C(=O)c3cccc(OC)c3)cc2)s1	.	.	34	.	.	.	.	.
O=C(Nc1nc(-c2ccccn2)cs1)c1cc(Cl)ccc1[N+](=O)[O-]	.	.	29	.	.	.	32	.
Cc1ccc(NC(=O)c2cc(N3C(=O)C=CC3=O)ccc2N2CCOCC2)cc1	.	/	68.9	.	.	.	.	50.5
C/C(C=O)=C/c1ccccc1	/	.	.	.	.	.	/	/
CC(C)NC(=O)N(C)C[C@H]1OCCCC[C@@H](C)Oc2ccc(N(C)C)cc2C(=O)N([C@H](C)CO)C[C@@H]1C	/	/	/	.	.	/	/	/
Cc1ccc(Sc2ccc(NC(=O)c3ccc(S(C)(=O)=O)cc3Cl)cc2)cc1	/	.	108	.	.	.	125	+
Cc1ccc(S(=O)(=O)NCCNS(=O)(=O)c2ccccc2Br)cc1	.	.	.	.	.	.	/	/
COc1ccc(CCN(C)C(=O)c2cc(-c3ccccc3)nc3ccccc23)cc1OC	.	.	.	.	.	.	/	/
CC(CCc1ccccc1)NC(=O)CN1CCSc2ccccc21 (centres undefined)	.	.	31.1	.	.	.	.	.
O=C(c1ccc(Cl)cc1)c1cnc(-c2ccccc2)s1	.	/	.	.	.	.	/	/
C/C=C/c1cccc(-c2nc(C(=O)NC3CCC3)cc3c2[C@H](CCO)N(S(=O)C(C)(C)C)C3)c1 (some centres undefined)	/	/	/	.	.	/	/	/
O=C(Nc1ccc(Cl)cn1)C1CCCN(c2ncnc3c2nc2n3CCCCC2)C1 (centres undefined)	/	.	30	.	.	.	.	.
C[C@@H]1CN([C@@H](C)CO)C(=O)CCCn2nncc2CO[C@H]1CN(C)Cc1cccnc1	.	/	28.5	.	.	.	.	.
N#CCC(=O)Nc1ccc(C(=O)OCC(=O)Nc2ccccc2Sc2ccccc2)cc1	/	.	31	.	.	.	.	.
Cc1onc(-c2ccccc2Cl)c1C(=O)NNC(=O)c1nn(C)cc1Cl	.	.	36.3	.	.	.	.	.
COC(=O)COc1ccc(S(=O)(=O)N2CCN(c3ccc(OC)cc3)CC2)cc1	.	.	30	.	.	.	18	46
O=C(NC(=S)NCCCN1CCOCC1)c1ccco1	.	.	29	.	.	.	.	.

Screens from PubChem.
